The text below walks through data of the RNAGym collection of RNA variant scans (doi:10.1126/science.aae0568).

This sample holds only a part of the variants without activity.

The labels stand for the following.
B1: tRNA (parent)
chain: GUUCCGUUGGCGUAAUGGUAACGCGUCUCCCUCCUAAGGAGAAGACUGCGGGUUCGAGUCCCGUACGGAACG

Variants of B1 are the subject of this data set. Briefly: yeast fitness relative to wild type (ratio to wild type); higher = fitter; tRNA-Arg(CCU), competitive growth, 37 C, YPD. Summed up: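 Changes in genotype frequencies gave Darwinian fitness relative to wild type. Frequencies were read by 100-nucleotide paired-end sequencing of gene amplicons before and after pooled Saccharomyces cerevisiae strains, carrying tRNA-Arg(CCU) gene variants at the native locus, were competed in YPD at 37°C for 24 hours in six replicates. A genotype was kept only with ≥ 100 starting reads, and estimates < 0.5 were set to 0.5.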
Turning to GUUCGGUUGGCGUAAUGGUAACGCGUCUCCCUCCUAAGGAGAAGACUCUGGGUGUGAGUCCCGUAAGGAACG, the yeast fitness came out at 0.604.
On to GUUCGGUUGGCGUAAUGGUAACCCGUCUCCGUCCUAAGGAGAAGACUGCGGGUUCGAGUACCGUACGGAUCG, for which the yeast fitness was at most 0.5.
As to GUUCGGUUGGCGUAAUGGUAACGCGUCUCCCUCCUAAGGAGAACACUGCGGGUUAGAGUCCCGUACGGAACG, the yeast fitness was at most 0.5.
In the case of GUUCGGUUGGCGUAAUGGUAACGCAUCUCCCUCCUAAGGAGCAGACUGCGGGUUCGAGUCCCGUACGAAACG, the yeast fitness is at most 0.5.
The same measure for GUUCGGAUGGCGUUAUGGUAACGCGUCUCCCUCCUAAGGAGAAGACUGCGGGUUCGAGUCCCGUACGGAACG: 0.624.
As to GUUCGGUUGGCGUAAUGGUAACGCGUCUCCCUCCUAAGAAGAAGACUGGGGGUUUGUGUCCCGUACGGAACG, the yeast fitness is at most 0.5.
GUUCGGCUGGGGUAAUGGUAACGCGUCUCCCUCCUAAGGGGAAGACUGCGGGUUCGUGUCCCGUACGGAUCG: the yeast fitness is at most 0.5.
The same measure for GUUCGGUUGGCGUAAUGGUAACGCAUCUCCCUCCUAAGGAGAAGACUGCGGGUUCGAGUCGCGUACGGAACG: 0.564; for GUUCGGAUGGCGUAAUGGUCACGCGUCUCCCUCCUAAGGAGAAGAUUGCGGGUUCGAGUCCCGUACGGAACG: at most 0.5; for GUUCGGUUGGCGUAAUGGUAACGCAUCUCCCUCCUAAGGAGAAGACUGCGGGUUCGAGUCCCGUACGGACCG: 0.758.
The figure for GUUCGGUUGGCGUAAUGGUAACCCGUCUCCCUCCUCAGGAGAAGACUGCGGGUUCGAGUCCCGUACGGAACG is at most 0.5; for GUUCGGUUGGCGUAAUGGUAACGCCUCUCCCUCCUAAGGAGAAGAGUGCGGGUUCGAGUCCCGGACGGAACG it is at most 0.5; for GUUCGGUUGGCGUAAUGGUAACGCGUCUCCCUCCUAAAGAGAAGACUGCGGGUUCGAGUCCCGUACGGUACG it is 0.559.
The same measure for GUUCGGCUGGGGUAAUGGUAACGCGUCUCCCUCCUAAGGGGAAGACUGCGGGUUCGUGUCCCGUACGGAACG: 0.542.
As to GUUCGGUUGGCGUAAUGGUAACGCGUCUCCCUCCUAAGGAGAAGACUGCGCGUUCGAGUCCCGUCCGGAACG, the yeast fitness was at most 0.5.
GUUCGGUUGGCGUAAUGGUAACGCGUCUCCCUCCUAAGGAGAAGACUGCGGGUUCGAGUCCCAUACGGCACG: the yeast fitness turned out to be 0.614.
The figure for GUUCGGUUGGCGUAAUGGUAACGCGUCUCCCUCCUAAGGAGAAAACUGCGGGUUGGAGUCCCGUACGGAACG is 0.527; for GUUCGGUUGGCGUAAUGGUAACGCGUCUCCCUCCUAAGGAGAAGACUGCGGCUUCGAGUCCCGUAUGGAACG it is at most 0.5.
The figure for GUUCGGUUGGCGUAAUGGUAACGCGUCUCCCUCCUAAGGAGAAGACUGCGGGUUCGAGUCCCGUACGUAACG is 0.678.
The figure for GUUCGGUUGGCGUAAUCGUAACGCGUCUCCCUCCUAAGGAGAUGACUGCGGGUUCGAGUCCCGUACGGCACG is 0.596; for GUUCGGCUGGCGUAAUGGUUACGCGUCUCCCUCCUAAGGAGAGGACUGCGGGUUCGAGUCCCGUACGGAACG it is at most 0.5; for GUUCGGUUGGCGUAAUGAUAACGCGUCUCCCUCCUAAGGAGAAGACUGCGGGUUAGAGUCCCGUACGGAACG it is at most 0.5.
Consider GUUCGGAUGGCGUAAUGGUGACGCGUCUCCCUCCUAAGGAGAAGACGGCCCGUUCGAGUCCCGUACGGAACG, for which the yeast fitness was at most 0.5.
The same measure for GUUCGGUUGGCGUAAUGGUAACGCAUCUCCCUCCUAAGGAGAAGACUACGGGUUCGAGUCCCGUACGGAACG: 0.724; for GUUCGGUUGGCGUAAUGCUAACGCGCCACCCUCCUAAGGAGAAGACUGCGGGUUCGAGUCCCGUACGGAACG: at most 0.5; for GUUCGGUUGGCGUAAUGGUAACGCGUCUCCCUCCUAAGGAGAAGACUGCGCGUUCGUGUUCCGUACGGAACG: at most 0.5.
The same measure for GUUCGGUUGGCGUAAUGGUAACGCGUCUCCCUCCUAAGAAGAAGACUGCGGAUUCGAGUCCCGUACGGAGCG: at most 0.5.
Turning to GUUCGGUUGGCGUAAUGGUAACGCCUCUCCCUCCUAAGGAGAAAACUGCGGGUUCGAGUCCCGUACGGAACG, the yeast fitness was at most 0.5.
With GUUCGGUUGGCGUAAUCGUAACGCGUCUCCCUCCUAAGGAGAAGACUGCGGGUUCGAGUCCCAUGCGGAACG, the yeast fitness was at most 0.5.
The same measure for GUUCGGUUGGCGUAAUGGUAACACGUCUCCCCCCUAAGGAGAAGACUGCGGGUUCGAGUCACGUACGGAACG: at most 0.5.
The same measure for GUUCGGUUGGCGUAAUAGUAACGCGUCUCCCUUCUACGGAGAAGACUGCGGGUUCGAGUCCCGUCCGGAACG: at most 0.5; for GUUCGGUUGGCGUAAUGGUAACGCGUCUCCCUCCUAAGGACAAGUCUGCGGGUUCGAGUCCCGUACGGAACG: 0.583.
As for GUUCGGUUGGCGUAAUGGUAACGCGUCUCCCUCCUAAGGAGAAGACUGCGGGUUCGAAUCCCGUACGGAACG, the yeast fitness came out at 0.957.
For GUUCGGUUGGCGUAAUAGUAACGCGUCUCCCUCCUAAGGAGAAGAGUGCGGGUUCGAGUCCCGUACGGAACG, the yeast fitness worked out at 0.538.
Take GUUCGGUUGGCGUAAUGGUAACGCGUCUCCCUCCUAAGAAGAAGACUGCGGGUUCGAGUCCCGUACGGAGCG: the yeast fitness worked out at 0.617.
The same measure for GUUCGGUUGGCGUAAUGAUAAUGCGUCUCCCUCCUAAGGAGAAGACUGCGGGUUCGAGUCCCGUACGGAACG: at most 0.5.
The figure for GUUCGGAUGGUGUAAUGGUAACGCGUCUCCAUCCUAAGGAGAAGCCUGCGGGUUCGAGUCCCGUACGGAACG is at most 0.5; for GUUCGGCUGGCGUAAUGGUAACGCGUCUCCCUCAUAAGGAGAAGACUGCGGGUUCGAGUCCCGUACGGAACG it is at most 0.5; for GUUCGGUUGGCGUAAUGGUAACGCGUCUCCCUCCUAAGGAGAAAACUGCGGGUUCGAGUCCCGUACGGUACG it is 0.646.
Turning to GUUCGGUUGGCGUAAUGGUAACGCGUCUCCCUCCUAAGGAGAAGACUCCGGGUUCGAGUCCCGUACGGUACG, the yeast fitness was 0.587.
As to GUUCGGUUGGCGUAAUGGUAACGCGUCUCCCUCCUAAGGAGAAGACUACGGGUUCGAGUCCGGUACGGUACG, the yeast fitness stood at 0.768.
The figure for GUUCGGAUGGCGUAAUGGUAACGCGUCUCCCUCCUAAGGAGCAGACUGCGGGUUCGAGUCCCGUACGGAACG is at most 0.5.
The figure for GUUCGGUUGGCGUAAUGGUAACCCGUCUCCCUCCUAAGGAGAAGACUGCGGGUUCGAGUCCCGUACGGAACG is 0.695; for GUUCGGUUGGCGUAAUGGUAACACGUCUCCCUCCUAAGGAGAUGACUGCGGGUUCGAGUCCCGUGCGAAACG it is at most 0.5.
The same measure for GUUCGGUUGGCGUAAUGGUAACGCAUCUCCCUCCUAAGGAGAAGACUGCGGGUUCGAGUCCCGUACGGUACG: 0.75; for GUUCGGUUGGCGUAAUGGUAACGCGUCUCCCUCCUAAGGAGAACACUGUGGGUUCGAGGCCCGUACGGAACG: at most 0.5; for GUUCGGUUGGCGUAAUCGUAACGCAUCUCCCUCCUAAGGCGAAGACUGCGGGUUCGAGACCCGUACGGAACG: 0.54.
For GUUCGGUUGGCGUAAUGGUAACGCGUCUCCCUCCUAAGAAGAAGACUGCGGGUUCGAGUCCCGUACGGAACG, the yeast fitness is 0.725.
The figure for GUUCGGUUGGCGUAAUGGUAACGCCUCUCCCUCCUAAGGAGAAGACUGUGGGUUCGAGUCCCGUACGGAACG is 0.689.
For the variant GUUCGGUUGGCGUAAUGGUAACGCGUCUCCCUCCUAAAGAGAAGACUGCGGGUUCGAGUCCCGUACGGAACG, the yeast fitness came to 0.729.
Consider GUUCGGUUGGCGUAAUGGUAACACGUCUCCCUCCUAAGGAGAAGACUGCGGGUUCGAGUUCGGUACGGAACG, for which the yeast fitness is at most 0.5.
The figure for GUUCGGUUGGCGUAAUGGUAACGCGUCUCCCUCCUAAGGAGAAGACUGCGCGUUCGAGUCGCGUAUGGAACG is at most 0.5.
The figure for GUUCGGUUGGCGUAAUAGUAACGCGUCUCCCUCCUAAGGAGAAGACUGCGGGUUCGAGUCCAGUACGGAACG is at most 0.5; for GUUCGGUUGGCGUAAUGGUAACGCGUCUCCCUCCUAAGGAGAAGACUGCGAGUUCGAGUCCCGUACGAAACG it is at most 0.5; for GUUCGGUUGGCGUAAUCGUAACGCGUCUCCCUCCUAAGGAGAAGACUGCAGGUUCGAGUCCCGUUCGGAACG it is at most 0.5.
Regarding GUUCGGUUGGCGUAAUCGUAACGCAUCUCCCUCCUAAGGAGAAGACUGCGGGUUCGAGUCCCGUACGGAGCG, the yeast fitness is at most 0.5.
The figure for GUUCGGUUGGCGUAAUGGUAACGCGUCUCCCUCCUAAGAAGAAGACUGUGGGUUCGAGUCCCGUACGGAACG is 0.524.
The same measure for GUUCGGUUGGCGUAAUGGUAACGCGUCUCCCUCCUAAGGAGAAGACUGCGGGUUCGAGUCCCAUACGGAACG: 0.843; for GUUCGGUUGGCGUAAUGGUAACGCGUCUCCCUCCUAAGGAGAAGACUGCGGGUUCGAGUCCCCUACGGAACG: 0.626.
Consider GUUCGGUUGGCGUAAUAGUCACGCGUCUCCCUCCUAAAGAGAAGACUGCGGGUUCGACUCCCGUAUGGAACG, for which the yeast fitness is at most 0.5.
As for GUUCGGUUGGCGUAAUGGUAACGCGUCUCCCUCCUAAGGAGAAGACUGCAGGUUCGAGUCCCGUACGGAACG, the yeast fitness is 0.835.
The same measure for GUUCGGUUGGCGUAAUGGUAACGCGUCUCCCUCCUAAGGAGAAGACUGCCGGUUCGAGUCCCGUACGGAACG: 0.701.
The same measure for GUUCGGUUGGCGUAAUGGUAACGCGUCUCCCUCCUAAGGAGAAGACUGCGCGUUCGAGUCCCGUACGGAACG: 0.761.
The same measure for GUUCGGUUGGCGUAAUGGUAACGCGUCUCCCUCCUAAGGAGAAGACUGCGAGUUCGAGUCCCGUACGGAACG: 0.78.
Take GUUCGGUUGGCGUAAUGGUAACGCGUCUCCCUCCUAAGGACAAGACUGCGGGUUCGAGUCUCGUACGGAACG: the yeast fitness was at most 0.5.
The same measure for GUUCGGUUGGCGUAAUGGUAACGCGUCUCCCUCCUAAGGAGAAGACUAUGGGUUCGAGUCCCGUACGGAACG: 0.933; for GUUCGGUUGGCGUAAUGGUAACGCAUCUCCCUCCUAAGGAGAAGACUACGGGUUCGAGUCGCGUACGGAACG: at most 0.5.
The same measure for GUUCGGUUGGCGUAAUGGUAACGCGUCUCCCUCCUAAGGAGAAGACUGCGGGUUCGAGUCCCGUACGCGACG: 0.54; for GUUCGGUUGGCGUAAUCGUAACGCGUCUCCCUCCUAAGGAGAAGGUUGCGGGUUCGAGUCCCGUACGGAACG: at most 0.5; for GUUCGGUUGGCGUAAUCGUAACGCGUCUCCCUCCUAAGGAGAAGACUGCGGGUUUGAGUCCCGUACGGAACG: at most 0.5.
For the variant GUUCGGUUGGCGUAAUGGUAACGCGUCUCCCUCCUAAGGAGAAGACUGCAGGUUCGAGUCCCGUGCGGAACG, the yeast fitness was 0.587.
Consider GUUCGGUUGGCGUAAUGGUAACGCGUCUCCCUCCUAAGGAGAAGACUGCGGGUUCAAGUCCCGUACGGAACG, for which the yeast fitness came to 0.975.
The same measure for GUUCGGUUGGCGUAAUAGUCACGCGUCUCCCUCCUAAGGAGAAGACUGGGGGUUCGAGUCCCGUACGGCACG: at most 0.5.
The figure for GUUCGGAUGGCGUAAUGGUCACGCGUCUCCCUCCUAAGGAGAAGACUGCGGGUUCGAGUCCCGUACGCAACG is at most 0.5; for GUUCGGUUGGCGUAAUGGUAACCCGUCUCCCUUCUAAGAAGACGACUGCGGGUUCGAGUCCCGUACGGAACG it is at most 0.5.
